Source: article PMC7182240 (The Pediatric Infectious Disease Journal, 2020)
Entries after “also recorded” stand apart in the source; their conditions may differ. *1 amine or outer side, *2 acyl side, *3 side chain or, on linkers, in order; H or OH if unused. Where a SMILES comes first, the peptide text is derived from it. Bridges are numbered along the chain shown (N, C = ends). [ ]: non-standard residue; d: D form. The star is where a group is joined. pTerphenylCO(4''-OnC5H11) = CCCCCOc1ccc(-c2ccc(-c3ccc(C(=O)*)cc3)cc2)cc1; Orn(4R-OH,5R-OH) = O=C([C@H](C[C@@H](O)[C@@H](O)N[*:3])N[*:1])[*:2]; hTyr(3S-OH,4S-OH) = N[C@H](C(=O)O)[C@H](O)[C@@H](O)c1ccc(O)cc1; Pro(3S-OH,4S-Me) = C[C@H]1CN[C@H](C(=O)O)[C@H]1O; Hyp = O=C(O)[C@@H]1C[C@@H](O)CN1

Columns and labels:
[1] = tested on: invasive candidiasis, including candidemia (Candida species); assay: Global response, relapse and microbiologic outcome in invasive candidiasis; assay type: in vivo, human
Method in brief: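 Modified intent-to-treat patients (≥1 dose, microbiologically confirmed Candida infection) received IV drug: 3 mg/kg loading dose on day 1, then 1.5 mg/kg daily for ≤35 days. An optional switch to oral fluconazole (6–12 mg/kg/d, max 800 mg/d) was allowed after ≥10 days IV, to ≤49 days total. Global response was assessed at end of IV therapy, end of treatment, and week 2 and 6 follow-up. Relapse and new infection were also assessed. Analysis was descriptive.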

Safety and tolerability = assay type: in vivo, human
Method in brief: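 Safety population: all 19 patients aged 1 month to <2 years, with confirmed or high-risk invasive candidiasis, who received IV drug (3 mg/kg day 1, then 1.5 mg/kg daily, ≤1.1 mg/min, ≤35 days). Optional oral fluconazole was allowed after ≥10 days (confirmed cases) or ≥5 days (high-risk), to ≤49 days total. Treatment-emergent adverse events and all-cause mortality were recorded throughout the study and summarized descriptively.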

invasive candidiasis = conditions: cited from earlier work
[2] = PS80 plasma concentration in infants; assay type: in vivo, human; conditions: infants receiving anidulafungin formulated with PS80
[3] = safety population n = 19, all causalities, AEs up to 30 days after last dose

CCCCCOc1ccc(-c2ccc(-c3ccc(C(=O)N[C@H]4C[C@@H](O)[C@@H](O)NC(=O)[C@@H]5[C@@H](O)[C@@H](C)CN5C(=O)[C@H]([C@@H](C)O)NC(=O)[C@H]([C@H](O)[C@@H](O)c5ccc(O)cc5)NC(=O)[C@@H]5C[C@@H](O)CN5C(=O)[C@H]([C@@H](C)O)NC4=O)cc3)cc2)cc1 [anidulafungin] ({pTerphenylCO(4''-OnC5H11)}-[Orn(4R-OH,5R-OH)]T[Hyp][hTyr(3S-OH,4S-OH)]T[Pro(3S-OH,4S-Me)]; lactam 1-C)
Global response success rate at EOIVT ([1]; 11 of 16 patients, MITT, 1 month to <2 years): 68.8% | Patients achieving negative blood cultures ([1]; 15 of 16): 93.8% | Resistance to anidulafungin ([1]; Candida species): No resistance to anidulafungin was observed | Median time to first negative blood culture ([1]; MITT population): 3 days | Relapse or new infection ([1]; week 2 and week 6 follow-up visits): No patients relapsed or experienced new infection | Patients with treatment-related TEAEs (Safety and tolerability; 3 of 19 patients): 15.8% | Patients with severe TEAEs (Safety and tolerability; 7 of 19 patients): 36.8% | Patients with TEAEs of any causality (Safety and tolerability; 17 of 19 patients, safety population): 89.5% | Treatment-related deaths (Safety and tolerability; safety population n = 19): no treatment-related deaths occurred; also recorded: No deaths were considered related to anidulafungin | Incidence of TEAE: Device-related infection (Safety and tolerability; [3]): 1 (5.3) n (%) | Incidence of TEAE: Lower respiratory tract infection (Safety and tolerability; [3]): 1 (5.3) n (%) | Incidence of TEAE: Upper respiratory tract infection (Safety and tolerability; [3]): 1 (5.3) n (%) | Global response of success at EOIVT in adults (invasive candidiasis): 75.6%

polysorbate 80 [PS80]
Hepatotoxicity or PS80 accumulation [2]: No hepatotoxicity or PS80 accumulation was detected

OC(Cn1cncn1)(Cn1cncn1)c1ccc(F)cc1F [fluconazole]
TEAEs related to fluconazole (Safety and tolerability; 6 patients switched to oral fluconazole 6-12 mg/kg/d): No patients experienced TEAEs related to fluconazole
